ChEMBL document CHEMBL3351600, “Sulfur, selenium and tellurium pseudopeptides: synthesis and biological evaluation” (Bioorg Med Chem, 2014)

Key:
[1] = Growth inhibition of human EKVX cells after 48 hrs; type: functional
Outline: (§1)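 NCI-60 human tumour cell line panel screen run at the US National Cancer Institute under its standard cytotoxicity protocol. It covers leukaemia, NSCLC, colon, CNS, melanoma, ovarian, renal, prostate and breast lines. An initial single-dose test was followed by five-dose testing with 48 h compound exposure.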

DU-145 = test: Growth inhibition of human DU145 cells after 48 hrs; type: functional; details: DU-145, 48 h; outline: as §1
[2] = Growth inhibition of human HCT15 cells after 48 hrs; type: functional; details: HCT-15, 48 h; outline: as §1
[3] = Growth inhibition of human HOP92 cells after 48 hrs; type: functional; details: HOP-92, 48 h; outline: as §1
[4] = Growth inhibition of human MOLT4 cells after 48 hrs; type: functional; details: MOLT-4, 48 h; outline: as §1
A498 = test: Growth inhibition of human A498 cells after 48 hrs; type: functional; details: A498, 48 h; outline: as §1
SNB-75 = test: Growth inhibition of human SNB75 cells after 48 hrs; type: functional; details: SNB-75, 48 h
Outline: (§2)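 Run by the NCI 58-cell-line screen under its standard cytotoxicity protocol. Compounds were first tested at a single dose, then at five doses. Cells were exposed to compound for 48 h.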

[5] = Growth inhibition of human SF295 cells after 48 hrs; type: functional; details: SF-295, 48 h; outline: as §1
[6] = Growth inhibition of human OVCAR3 cells after 48 hrs; type: functional; details: OVCAR-3, 48 h; outline: as §1
HL-60(TB) = test: Growth inhibition of human HL-60(TB) cells after 48 hrs; type: functional; details: HL-60, 48 h; outline: as §1
[7] = Growth inhibition of human LOXIMVI cells after 48 hrs; type: functional; details: LOX IMVI; outline: as §1
SW-620 = test: Growth inhibition of human SW620 cells after 48 hrs; type: functional; details: SW-620, 48 h; outline: as §2
Klebsiella pneumoniae = test: Antimicrobial activity against Klebsiella pneumoniae assessed as inhibition at 20 ug/6 mm disk after 1 to 2 days by agar diffusion assay; type: functional
Outline: (§3)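 Standard agar diffusion: 6-mm paper disks loaded with 20 µg of compound were placed on inoculated plates. Inhibition-zone diameter (mm) was read after 1 and 2 days of growth.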

KM12 = test: Growth inhibition of human KM12 cells after 48 hrs; type: functional; details: KM12, 48 h; outline: as §1
K562 = test: Growth inhibition of human K562 cells after 48 hrs; type: functional; details: K562, 48 h; outline: as §1
MCF7 = test: Cytotoxicity against human MCF7 cells assessed as cell viability after 24 hrs incubation by MTT assay; type: functional, cell-based; details: MCF7, 24 h
Outline: (§4)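 Cell lines came from DSMZ; primary human fibroblasts served as non-cancer controls. Cells were grown in medium with 10% FCS, seeded at 50,000 cells/ml, and grown 2 days at 37 °C, 10% CO2. Serial dilutions were then added for 24 h. MTT (final 0.5 mg/ml) was added for 2 h. Formazan was pelleted, PBS-washed, dissolved in isopropanol/0.4% HCl and read at 590 nm. Two parallel experiments were run. IC50 was taken as the concentration giving 50% of untreated-control absorbance.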

[8] = Growth inhibition of human HCC2998 cells after 48 hrs; type: functional; details: HCC 2998, 48 h; outline: as §1
TK-10 = test: Growth inhibition of human TK10 cells after 48 hrs; type: functional; details: TK-10, 48 h; outline: as §2
Saccharomyces cerevisiae = test: Antimicrobial activity against Saccharomyces cerevisiae assessed as inhibition at 20 ug/6 mm disk after 1 to 2 days by agar diffusion assay; type: functional; outline: as §3
NCI-H322M = test: Growth inhibition of human NCI-H322M cells after 48 hrs; type: functional; details: read-out: pLC50 (the source's name) (converted); outline: as §1
786-0 = test: Growth inhibition of human 786-0 cells after 48 hrs; type: functional; details: 786-0, 48 h; outline: as §1
A-431 = test: Cytotoxicity against human A431 cells assessed as cell viability after 24 hrs incubation by MTT assay; type: functional, cell-based; details: A-431, 24 h; outline: as §4
Aspergillus niger = test: Antimicrobial activity against Aspergillus niger assessed as inhibition at 20 ug/6 mm disk after 1 to 2 days by agar diffusion assay; type: functional; outline: as §3
NCI-H226 = test: Growth inhibition of human NCI-H226 cells after 48 hrs; type: functional; details: NCI-H226, 48 h; outline: as §1
A549 = test: Growth inhibition of human A549/ATCC cells after 48 hrs; type: functional; details: A549, 48 h; outline: as §1
MDA-MB-435 = test: Growth inhibition of human MDA-MB-435 cells after 48 hrs; type: functional; details: MDA-MB-435, 48 h; outline: as §1
[9] = Growth inhibition of human OVCAR5 cells after 48 hrs; type: functional; details: OVCAR-5, 48 h; outline: as §1
[10] = Growth inhibition of human RPMI8226 cells after 48 hrs; type: functional; details: RPMI-8226, 48 h; outline: as §1
SK-MEL-5 = test: Growth inhibition of human SK-MEL-5 cells after 48 hrs; type: functional; details: SK-MEL-5, 48 h; outline: as §2
HOP-62 = test: Growth inhibition of human HOP62 cells after 48 hrs; type: functional; details: HOP-62, 48 h; outline: as §1
[11] = Growth inhibition of human COLO205 cells after 48 hrs; type: functional; details: COLO 205, 48 h; outline: as §1
T47D = test: Growth inhibition of human T47D cells after 48 hrs; type: functional; outline: as §2
[12] = read-out: pLC50 (the source's name) (converted)

## COc1ccc(N(CC(=O)NCCC[Te]c2ccccc2)C(=O)c2ccccc2)cc1
[1]
  GI50: 4.07 µM
[1]; [12]
  CC50: > 100 µM
[1]; read-out: pTGI (converted)
  TGI: 5.25 µM
DU-145
  GI50: 3.89 µM
  LC50: 64.6 µM
DU-145; read-out: pTGI (converted)
  TGI: 13.8 µM
[2]
  GI50: 2.95 µM
[2]; [12]
  CC50: > 100 µM
[2]; read-out: pTGI (converted)
  TGI: 15.1 µM
[3]
  GI50: 4.07 µM
[3]; [12]
  CC50: 69.2 µM
[3]; read-out: pTGI (converted)
  TGI: 10 µM
[4]
  GI50: 3.55 µM
[4]; [12]
  CC50: > 100 µM
[4]; read-out: pTGI (converted)
  TGI: 16.6 µM
A498
  GI50: 2.19 µM
  LC50: 25.1 µM
A498; read-out: pTGI (converted)
  TGI: 5.37 µM
SNB-75
  GI50: 2.57 µM
SNB-75; [12]
  CC50: 39.8 µM
SNB-75; read-out: pTGI (converted)
  TGI: 9.55 µM
[5]
  GI50: 1.7 µM
[5]; [12]
  CC50: > 100 µM
[5]; read-out: pTGI (converted)
  TGI: 8.13 µM
[6]
  GI50: 5.75 µM
[6]; [12]
  CC50: 56.2 µM
[6]; read-out: pTGI (converted)
  TGI: 20 µM
HL-60(TB)
  GI50: 2.14 µM
HL-60(TB); [12]
  CC50: > 100 µM
HL-60(TB); read-out: pTGI (converted)
  TGI: 5.75 µM
[7]
  GI50: 3.72 µM
  LC50: 100 µM
[7]; read-out: pTGI (converted)
  TGI: 14.1 µM
SW-620
  GI50: 3.89 µM
SW-620; [12]
  CC50: 56.2 µM
SW-620; read-out: pTGI (converted)
  TGI: 14.5 µM
Klebsiella pneumoniae
  diameter of the inhibition zone (DIZ): 12 mm
KM12
  GI50: 3.16 µM
KM12; [12]
  CC50: 46.8 µM
KM12; read-out: pTGI (converted)
  TGI: 11.7 µM
K562
  GI50: 5.13 µM
K562; [12]
  CC50: > 100 µM
K562; read-out: pTGI (converted)
  TGI: > 100 µM
MCF7
  IC50: 27 µM
[8]
  GI50: 3.02 µM
[8]; [12]
  CC50: 36.3 µM
[8]; read-out: pTGI (converted)
  TGI: 8.13 µM
TK-10
  GI50: 3.89 µM
  LC50: 69.2 µM
TK-10; read-out: pTGI (converted)
  TGI: 11.5 µM
Saccharomyces cerevisiae
  diameter of the inhibition zone (DIZ): 0 mm
NCI-H322M
  CC50: > 100 µM
786-0
  GI50: 5.13 µM
  LC50: 64.6 µM
786-0; read-out: pTGI (converted)
  TGI: 19.5 µM
A-431
  IC50: 5 µM
Aspergillus niger
  diameter of the inhibition zone (DIZ): 10 mm
NCI-H226
  GI50: 2.63 µM
NCI-H226; [12]
  CC50: 100 µM
NCI-H226; read-out: pTGI (converted)
  TGI: 7.24 µM
A549
  GI50: 0.38 µM
A549; [12]
  CC50: 17.8 µM
A549; read-out: pTGI (converted)
  TGI: 2.14 µM
MDA-MB-435
  GI50: 8.13 µM
MDA-MB-435; [12]
  CC50: > 100 µM
MDA-MB-435; read-out: pTGI (converted)
  TGI: 30.2 µM
other
  Retention_time: 0.89 min
[9]
  GI50: 3.8 µM
  LC50: 52.5 µM
[9]; read-out: pTGI (converted)
  TGI: 11.5 µM
[10]
  GI50: 3.16 µM
[10]; [12]
  CC50: > 100 µM
[10]; read-out: pTGI (converted)
  TGI: 19.1 µM
SK-MEL-5
  GI50: 2.4 µM
SK-MEL-5; [12]
  CC50: 24.5 µM
SK-MEL-5; read-out: pTGI (converted)
  TGI: 6.03 µM
HOP-62
  GI50: 2.4 µM
HOP-62; [12]
  CC50: 18.2 µM
HOP-62; read-out: pTGI (converted)
  TGI: 5.37 µM
[11]
  GI50: 2.57 µM
[11]; [12]
  CC50: > 100 µM
[11]; read-out: pTGI (converted)
  TGI: 6.03 µM
T47D
  GI50: 3.39 µM
  LC50: > 100 µM
T47D; read-out: pTGI (converted)
  TGI: 21.4 µM
